According to ChEMBL document CHEMBL2163226, “Discovery of novel N-phenylphenoxyacetamide derivatives as EthR inhibitors and ethionamide boosters by combining high-throughput screening and synthesis” (J Med Chem, 2012):
Activity calls are given as the source filed them. No cut-off for these calls is given here.

What was measured:
[1] = biological target: HTH-type transcriptional regulator EthR (Mycobacterium smegmatis (strain ATCC 700084 / mc(2)155)) (UniProt A0R666); assay: Binding affinity to Mycobacterium smegmatis mc2 155 EthR assessed as protein thermal unfolding at 20 uM by SYPRO Orange dye based thermal shift assay; conditions: Mycolicibacterium smegmatis MC2 155
HTH-type transcriptional regulator EthR (Mycobacterium smegmatis (strain ATCC 700084 / mc(2)155)), sequence (A0R666 whole entry): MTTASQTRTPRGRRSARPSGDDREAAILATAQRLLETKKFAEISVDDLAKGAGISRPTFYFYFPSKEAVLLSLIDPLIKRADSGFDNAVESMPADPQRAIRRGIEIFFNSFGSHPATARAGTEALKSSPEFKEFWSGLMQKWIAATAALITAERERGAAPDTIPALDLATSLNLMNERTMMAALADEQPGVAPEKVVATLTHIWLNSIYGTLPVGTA
How it was run: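 Purified EthR (10 μM final) was mixed with 20 μM ligand, 2.5× SYPRO Orange and 1% DMSO in EthR buffer. Samples were heated from 37 to 85 °C at 0.04 °C/s in a qPCR instrument, with fluorescence read at Ex/Em 465/510 nm. Tm was taken as the sigmoid inflection, and ΔTm as holo minus apo Tm. Values are the mean of two experiments.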

[2] = biological target: HTH-type transcriptional regulator EthR (Mycobacterium tuberculosis) (UniProt P9WMC1); assay: Inhibition of EthR in Mycobacterium tuberculosis H37Rv-GFP infected in mouse Raw 264.7 cells assessed as boosting of 0.1 uM ethionamide-induced microbial growth inhibition at 10 uM by automated fluorescent confocal microscopy; assay type: cell-based
HTH-type transcriptional regulator EthR (Mycobacterium tuberculosis), sequence (P9WMC1 whole entry): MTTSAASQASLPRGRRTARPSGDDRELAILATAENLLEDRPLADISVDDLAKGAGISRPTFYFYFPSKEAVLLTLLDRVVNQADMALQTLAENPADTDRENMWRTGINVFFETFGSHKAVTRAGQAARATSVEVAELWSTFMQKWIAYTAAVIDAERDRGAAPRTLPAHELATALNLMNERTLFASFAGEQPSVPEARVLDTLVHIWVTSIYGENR

[3] = biological target: HTH-type transcriptional regulator EthR (Mycobacterium smegmatis (strain ATCC 700084 / mc(2)155), UniProt A0R666); assay: Inhibition at EthR in Mycobacterium smegmatis mc2 155 assessed as reactivation of beta-glucuronidase activity measured over 48 hrs by Spectrophotometry; parameters: species or system Mycolicibacterium smegmatis MC2 155
HTH-type transcriptional regulator EthR (Mycobacterium smegmatis (strain ATCC 700084 / mc(2)155), UniProt A0R666), sequence (A0R666 whole entry): as the sequence (A0R666 whole entry) above
How it was run: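 The reporter was M. smegmatis mc²155 carrying P1 (single-copy, hsp60-driven ethR overexpression) and P2 (uidA under the ethA promoter/operator). Culture at OD600 0.2 was mixed with MUG and compound in 10% DMSO solution. MU fluorescence (ex 390/[…]) was read at 0, 24 and 48 h at 37 °C. IC50 came from dose–response; the P2-only strain served as positive control.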

[4] = test system: Mycobacterium tuberculosis; assay: Antituberculosis activity against Mycobacterium tuberculosis H37Rv-GFP infected in mouse Raw 264.7 cells assessed as microbial growth inhibition at 10 uM by automated fluorescent confocal microscopy; assay type: functional, organism-based
How it was run: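 Raw264.7 macrophages were infected with H37Rv-GFP (MOI 1:1, 2 h, 37 °C, shaking). Extracellular bacilli were killed with 20 μM amikacin for 1 h, then infected cells were incubated with compound at 10 μM alone for 5 days (37 °C, 5% CO2). After SYTO 60 staining, confocal imaging (488/635 nm) gave the percentage of infected cells; values are the average of two replicates.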

| SMILES | inhibition [1] | ΔTm [1] [°C] | growth inhibition (GI) [2] [%] | other results |
| --- | --- | --- | --- | --- |
| O=C(CCl)Nc1ccccc1 | Active |  |  |  |
| COc1ccccc1NC(=O)CCl | inactive |  |  |  |
| O=C(COc1ccc(C(F)(F)F)cc1)Nc1ccc2c(c1)OCO2 |  | 6.2 | 1.4 |  |
| O=C(CCl)Nc1ccc(-c2nc3ccccc3s2)cc1 | Active |  |  |  |
| Cc1ccc(OCC(=O)Nc2ccc(Cl)c(Cl)c2)cc1 |  | 6.8 | -10.4 |  |
| O=C(CCl)N(c1ccccc1)C1CCCCC1 | inactive |  |  |  |
| COc1ccc(OCC(=O)Nc2ccc(Cl)c(Cl)c2)cc1 |  | 6.1 | -0.6 |  |
| O=C(COc1cccc(Oc2ccccc2)c1)Nc1ccccc1 |  | 6.1 | 2.2 |  |
| O=C(COc1ccc(F)c(F)c1)Nc1ccc(C(F)(F)F)cc1 |  | 5.6 | -12.5 |  |
| COc1cccc(O)c1 | Active |  |  |  |
| N#Cc1cccc(NC(=O)COc2cccc(Oc3ccccc3)c2)c1 |  | 5.7 | -7.2 |  |
| O=C(CCl)Nc1ccc(Cl)c(Cl)c1 | Active |  |  |  |
| Cc1ccc(OCC(=O)Nc2ccc(-c3nc4ncccc4o3)cc2)c(C)c1 |  |  |  | IC50 [3]: < 10 µM |
| COc1cccc(NC(=O)COc2ccc(C(F)(F)F)cc2)c1 |  | 5 | -1.5 |  |
| O=C(CCl)Nc1ccc(Oc2ccccc2)cc1 | Active |  |  |  |
| COc1cccc(OCC(=O)Nc2ccc(-c3ccccc3)cc2)c1 |  | 7 | -2.9 |  |
| O=C(COc1ccc(Cl)cc1Cl)Nc1ccc2nc3n(c(=O)c2c1)CCCC3 |  |  |  | IC50 [3]: < 10 µM |
| N#Cc1ccc(NC(=O)COc2cccc(Oc3ccccc3)c2)cc1 |  | 6.7 | -8.9 |  |
| O=C(COc1ccc(F)c(F)c1)Nc1ccc(Oc2ccccc2)cc1 |  | 5.7 | -13.5 |  |
| CCOc1ccc(NC(=O)CCl)c(Oc2ccccc2)c1 | inactive |  |  |  |
| COc1cccc(OCC(=O)Nc2ccc(-c3nc4ccccc4s3)cc2)c1 |  | 9.9 | 67.6 | growth inhibition (GI) [4]: inactive |
| O=C(COc1ccc(-c2ccccc2)cc1)Nc1ccc2c(c1)OCO2 |  | 7 | -3 |  |
| O=C(CCl)Nc1ccc2c(c1)OCO2 | Active |  |  |  |

| SMILES | inhibition [1] | ΔTm [1] [°C] | growth inhibition (GI) [2] [%] | other results |
| --- | --- | --- | --- | --- |
| O=C(COc1cccc(Oc2ccccc2)c1)Nc1ccc(Cl)c(Cl)c1 |  | 8.9 | -1.6 |  |
| COc1ccc(NC(=O)CCl)cc1 | Active |  |  |  |
| COc1cccc(SCC(=O)Nc2ccc(-c3nc4ccccc4s3)cc2)c1 |  | 6.2 |  |  |
| COc1ccc(N(C)C(=O)CCl)cc1 | Active |  |  |  |
| COc1cccc(OCC(=O)Nc2ccc(Cl)cc2)c1 |  | 6.1 | 92.6 |  |
| O=C(CCl)N1CCCc2ccccc21 | Active |  |  |  |
| Cc1ccc(-n2nc3ccc(NC(=O)COc4ccccc4C)cc3n2)cc1 |  | 6.4 | 10.9 | IC50 [3]: 2.9 µM |
| O=C(COc1ccc(C(F)(F)F)cc1)Nc1ccc(Cl)c(Cl)c1 |  | 8.1 | -8.4 |  |
| O=C(COc1cccc(Oc2ccccc2)c1)Nc1ccc2c(c1)OCO2 |  | 8.2 | 5.7 |  |
| O=C(CCl)Nc1ccccc1-c1ccccc1 | inactive |  |  |  |
| O=C(COc1ccc(Cl)c(Cl)c1)Nc1ccc(C(F)(F)F)cc1 |  | 7.5 | -5.4 |  |
| CN(C(=O)CCl)c1ccccc1 | Active |  |  |  |
| N#Cc1cccc(OCC(=O)Nc2ccc(-c3nc4ccccc4s3)cc2)c1 |  | 8.1 | 53.4 |  |
| COc1cccc(OCC(=O)Nc2ccc(Oc3ccccc3)cc2)c1 |  | 6.7 | -17.5 |  |
| O=C(CCl)N(Cc1ccccc1)c1ccccc1 | inactive |  |  |  |
| Oc1ccc(C(F)(F)F)cc1 | Active |  |  |  |
| COc1cccc(OCC(=O)Nc2ccc3nc(C)ccc3c2)c1 |  | 6.6 | 6.5 |  |
| O=C(COc1ccc(Cl)cc1)Nc1ccc(Cl)c(Cl)c1 |  | 6.9 | -17.9 |  |
| Oc1cccc(Oc2ccccc2)c1 | Active |  |  |  |
| Cc1ccc2cc(NC(=O)COc3ccccc3F)ccc2n1 |  | 5.1 | 83.2 |  |
| COc1cccc(OCC(=O)Nc2ccc(Cl)c(Cl)c2)c1 |  | 6.8 | 26.7 |  |
| Cc1ccc2cc(NC(=O)CCl)ccc2n1 | Active |  |  |  |
